SF-1 act: activators of human SF-1, primary screen, cell-based, CHO-K1, Gal4-SF-1 LBD, luciferase luminescence; activation, % at 10 µM; Steroidogenic factor 1 (Homo sapiens), Q13285; actives 1.9% (n = 65,000); CHO-K1 Gal4-SF-1 LBD luciferase reporter; % increase over DMSO SF-1-specific signal;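 active = activation above the mean activation of all tested compounds plus 3 SD, cut at about 50% in these data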
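Test system: CHO-K1 cells co-transfected with Gal4 DBD–human SF-1 LBD, 5xGal4 luciferase reporter. Quantity: 4,000 cells per well. Compound: 10 µM only. Incubation: compound added 1 h post-seeding, 20 h exposure at 37 °C, 5% CO2. Detection: SteadyLite luciferase luminescence. Replication: one test per compound.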
RORA act: activators of orphan receptor RORA, primary screen, cell-based, luminescence; Nuclear receptor ROR-alpha (Homo sapiens), P35398; CHO-K1 Gal4-RORA LBD luciferase reporter; percent increase over mock-subtracted basal signal; activation, % at 10 µM; actives 1.5% (n = 65,000); AID 560, 2006;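 active = activation above the mean of all tested compounds plus 3 SD, cut at about 49% in these data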
Target sequence (P35398 whole entry, looked up, the tested form may be a part): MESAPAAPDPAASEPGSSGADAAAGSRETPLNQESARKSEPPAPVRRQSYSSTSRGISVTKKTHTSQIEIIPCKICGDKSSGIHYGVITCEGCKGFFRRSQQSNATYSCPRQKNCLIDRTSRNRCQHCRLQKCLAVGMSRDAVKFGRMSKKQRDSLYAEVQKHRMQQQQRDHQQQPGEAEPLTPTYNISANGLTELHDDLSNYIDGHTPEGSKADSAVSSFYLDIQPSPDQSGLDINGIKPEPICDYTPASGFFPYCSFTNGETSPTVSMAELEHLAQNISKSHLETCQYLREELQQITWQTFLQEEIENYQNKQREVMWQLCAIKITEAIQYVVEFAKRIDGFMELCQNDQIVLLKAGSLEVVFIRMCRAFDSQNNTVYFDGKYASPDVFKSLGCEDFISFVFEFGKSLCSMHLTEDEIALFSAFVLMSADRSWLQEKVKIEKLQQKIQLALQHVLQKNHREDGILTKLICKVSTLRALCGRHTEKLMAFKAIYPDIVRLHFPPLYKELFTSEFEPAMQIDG
ERa SRC1 inh: ERα–SRC-1 coactivator interaction inhibitors, primary screen, biochemical, TR-FRET, ERα LBD, estradiol-bound; Estrogen receptor (Homo sapiens), P03372; TR-FRET ER-alpha LBD / SRC-1 peptide; inhibition, % at 25.6 µM; actives 1.7% (n = 86,000); in the data active = inhibition above about 50%
ERb SRC1 inh: inhibitors of ERβ-SRC1 coactivator interaction, primary screen, biochemical, TR-FRET, ERβ LBD, SRC-1 peptide. AID 633, 2007. TR-FRET ER-beta LBD / SRC1-Cy5 peptide binding; receptor agonist-loaded with 1 µM estradiol. actives 1.3% (n = 86,000). Estrogen receptor beta (Homo sapiens), Q92731. inhibition, % at 25.6 µM;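 active = compounds whose percent inhibition of the receptor-coactivator binding signal exceeds about 50% in the single-dose screen, limit read from the data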
PTK2B oligo ant: antagonists of Pyk2 self-association, primary screen, Q293 cells, FERM NanoBiT luminescence, HTS. Protein-tyrosine kinase 2-beta (Homo sapiens), Q14289. stronger effect = lower value. z-score (the deposit names both 25 µM and 10 µM). actives 0.83% (n = 99,000). AID 1347419, 2020;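 active = Z-score of -3 or lower, scaled per plate to the spread of control and sample wells; inactive = z-score above -3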;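 also: negative z-score means lost luminescence so less FERM oligomerization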
ERa SRC1 pot: enhancers of ERα–SRC-1 coactivator binding, primary screen, biochemical, TR-FRET, ERα LBD, low estradiol; Estrogen receptor (Homo sapiens), P03372; TR-FRET ERalpha-LBD/SRC-Cy5 coactivator binding, 2 h; 100 = basal binding, no effect; coactivator binding (% of control), % at 25.6 µM; actives 1.3% (n = 86,000); AID 639, 2007; in the data active = activity above about 200%;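 also: binding measured in presence of low estradiol as agonist stimulus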
Large screens that a line does not name were inactive; [ ] = another dose, or the depositor's remark. Only some compounds are listed: those with a hit (about 4.8% of all), similar ones and a draw of the others.

Cc1cc(Nc2nc3c(c(=O)n(C)c(=O)n3C)n2C)n(-c2ccccc2)n1	none (no result: ERa SRC1 inh, ERb SRC1 inh, PTK2B oligo ant, ERa SRC1 pot)
NNC(=O)CN1C(c2ccc(Cl)cc2)=Nc2ccc(Br)cc2C1c1ccccc1 (configuration not stated)	PTK2B oligo ant -3.4 (no result: SF-1 act, RORA act, ERa SRC1 inh, ERb SRC1 inh, ERa SRC1 pot)
Clc1ccc(CSc2nnc(-c3sccc3-n3cccc3)o2)cc1	PTK2B oligo ant -3.2 (no result: SF-1 act, RORA act, ERa SRC1 inh, ERb SRC1 inh, ERa SRC1 pot)
O=C(Cc1coc2cc3c(cc12)CCC3)OCc1cc(=O)n2c(n1)sc1ccccc12	ERa SRC1 inh 76, ERb SRC1 inh 72
COc1ccc(OC)c(C2=Nn3c(nnc3-c3ccncc3)SC2)c1	none (no result: PTK2B oligo ant)
Cc1ccc(C(=O)/C=C/Nc2cccc(O)c2)cc1	none (no result: ERa SRC1 inh, ERb SRC1 inh, ERa SRC1 pot)
C=CCSc1ncc(C#N)c(N)n1	none (no result: SF-1 act, RORA act)
O=C(CSc1nnc(-c2ccco2)n1Cc1ccco1)N1CCOCC1	none
O=C(c1ccco1)n1nc(-c2ccc(Cl)cc2)nc1NCc1ccco1	none
COCCn1c(SCc2nc3ccccc3s2)nc2ccccc21	SF-1 act 50
COc1ccc(NC(=O)CSc2nnc(C3CC3)n2-c2ccccc2)cc1	none (no result: SF-1 act, RORA act)
O=C(NCc1ccco1)c1ccc(Cn2c(=O)c3sccc3n(Cc3cccc(F)c3)c2=O)cc1	ERa SRC1 inh 57[fluorescence artefact?] (no result: SF-1 act, RORA act, PTK2B oligo ant)
Cc1ccc(N(CC(=O)Nc2ccc3c(c2)OCCO3)S(=O)(=O)c2c(C)n[nH]c2C)cc1	PTK2B oligo ant -3.49
O=c1c2ccccc2nnn1CSc1nnc(COc2ccc(Cl)cc2)n1Cc1ccco1	SF-1 act 56
COc1ccccc1N(CC(=O)NCc1ccccc1)C(=O)CCC(=O)Nc1cc(C)ccn1	none (no result: SF-1 act, RORA act)
COc1ccc(OC)c(CCNC(=O)CS(=O)(=O)Cc2nc(-c3ccccc3C)oc2C)c1	none
Oc1ccccc1C1=Nc2nc3ccccc3n2C(c2ccccc2)C1 (configuration not stated)	RORA act 80.8
Cc1ccc(/C=N/N2CCN(Cc3cccc4ccccc34)CC2)o1	none (no result: SF-1 act, RORA act)
COc1cc(C(=O)N2CCCN(c3nc4cc(C)ccc4cc3C#N)CC2)cc(OC)c1OC	none (no result: PTK2B oligo ant)
CC1CCN(C(=O)Cc2nn(C)c(=O)c3ccccc23)CC1	none
Cc1ccc(-n2ncc3c(N4CCCC4)ncnc32)c(C)c1	SF-1 act 66
COc1ccc(N2CSC3=C(C#N)C(c4cc(OC)ccc4OC)CC(=O)N3C2)c(OC)c1 (configuration not stated)	none (no result: PTK2B oligo ant)
Cc1ccc(S(=O)(=O)N2CCCN(c3nc4cc(C)ccc4cc3C#N)CC2)cc1	ERa SRC1 pot 350[fluorescence artefact?] (no result: SF-1 act, RORA act)
Clc1cccc(-c2nnc3sc(-c4ccc5c(c4)OCO5)nn23)c1	ERa SRC1 inh 55 (no result: PTK2B oligo ant)
COc1ccc2c(c1OC)C(=O)N(c1cccc(C(F)(F)F)c1)C2	SF-1 act 58.8
COc1cccc(C2CC(c3cccc(OC)c3)n3nc(N)nc3N2)c1 (configuration not stated)	none (no result: PTK2B oligo ant)
O=C(CCOc1ccccc1)Nc1ccc(S(=O)(=O)N2CCCC2)cc1	none
Cc1ccccc1-n1c(C)nnc1SCc1cc(=O)oc2ccc3ccccc3c12	none (no result: SF-1 act, RORA act, ERa SRC1 inh, ERb SRC1 inh, ERa SRC1 pot)
COc1ccccc1N1CCN(CC(O)COc2ccc3c(c2)CCC3)CC1 (configuration not stated)	none (no result: SF-1 act, RORA act)
COC(=O)c1cc2sc(Cl)cc2n1CC(=O)NCCC(C)C	ERa SRC1 pot 226[fluorescence artefact?] (no result: SF-1 act, RORA act)
CC(C)(C)c1ccc(OCCn2ccccc2=O)cc1	SF-1 act 67.1
COc1ccccc1CC(=O)Nc1ccc(-c2noc(COc3ccc(Br)cc3)n2)cc1	none (no result: SF-1 act, RORA act)
Cc1ccc(-c2ccc(=O)n(CC(=O)N3CCN(c4cc(Cl)ccc4C)CC3)n2)cc1	none (no result: SF-1 act, RORA act)
CCOC(=O)c1cc2sc(C)cc2n1CC(=O)NCCc1ccccc1	ERa SRC1 pot 932[fluorescence artefact?]
COC(=O)Cn1c(=NC(=O)C2CC2)sc2c(C)cc(C)cc21	ERa SRC1 inh 55[fluorescence artefact?] (no result: PTK2B oligo ant)
C=CCn1c(C)cc(C(=O)CSc2nc3ccccc3c(=O)[nH]2)c1C	SF-1 act 112
Cc1cccc2cc(CN(CCN(C)C)C(=S)Nc3ccccc3)c(=O)[nH]c12	none (no result: SF-1 act, RORA act, ERa SRC1 inh, ERb SRC1 inh, ERa SRC1 pot)
COc1ccc(C(=O)NC(=O)Nc2cc(C)ccn2)cc1	ERa SRC1 pot 210.0
CCc1nnc(NC(=O)CSc2nc3c(cc2C#N)CCC3)s1	SF-1 act 75
Cc1ccc(C(=O)CSc2ccccn2)cc1	SF-1 act 84
c1ccc2c(c1)NC1(CCCCC1)n1c-2nc2ccccc21	RORA act 53
Cc1ccc(C(=O)C2(C)C3c4cc(Br)ccc4OC(=O)C32C(=O)c2ccco2)cc1 (configuration not stated)	PTK2B oligo ant -3.1 (no result: SF-1 act, RORA act)
COc1ccc(C(C(=O)NC(C)(C)C)N(C(=O)CNC(=O)c2cccs2)c2ccc(C)cc2)cc1OC (configuration not stated)	none (no result: SF-1 act, RORA act, ERa SRC1 inh, ERb SRC1 inh, ERa SRC1 pot)
Cc1ccc(C(=O)NCc2ccco2)cc1Br	none (no result: SF-1 act, RORA act)
CC(C)(C)Nc1nc(NC(C)(C)C)nc(-n2ccnc2)n1	none
COc1cc(-c2nc(-c3ccc(NC(=O)c4ccc(Br)o4)cc3)no2)cc(OC)c1OC	ERa SRC1 inh 72[fluorescence artefact?], ERa SRC1 pot 227[fluorescence artefact?] (no result: SF-1 act, RORA act)
COc1ccc(OC)c(C2=Nn3c(nnc3-c3cc(OC)c(OC)c(OC)c3)SC2)c1	PTK2B oligo ant -3.1
CCCCCC#CCC#CCC#CCC#CCCCC(=O)O	none (no result: ERa SRC1 inh, ERb SRC1 inh, PTK2B oligo ant, ERa SRC1 pot)
CCOCCCNC(=O)c1cccs1	none
CC(Oc1ccc(Cl)cc1Cl)c1nc(-c2ccc(NC(=O)c3ccco3)cc2)no1 (configuration not stated)	none (no result: SF-1 act, RORA act)
COc1ccc(NC(=O)COC(=O)c2c3c(nc4ccccc24)CCCC3)cc1	PTK2B oligo ant -4.5 (no result: SF-1 act, RORA act)
CCCCS(=O)Cc1ccccc1 (configuration not stated)	none (no result: SF-1 act, RORA act)
Cn1c(Cc2cccs2)nnc1SC/C=C/c1ccccc1	none
Cc1nnc(NC(=O)c2ccncc2)s1	none (no result: SF-1 act, RORA act)
O=C(CSc1nnc(-c2cccnc2)o1)c1cc2ccccc2oc1=O	ERa SRC1 pot 221
N#Cc1c(NC(=O)CSc2ncnc3sccc23)oc(-c2ccco2)c1-c1ccco1	ERa SRC1 inh 90[fluorescence artefact?], ERb SRC1 inh 73[fluorescence artefact?]
COc1cc(C2c3c(-c4ccccc4)n[nH]c3C(=O)N2c2ccccc2)ccc1O (configuration not stated)	PTK2B oligo ant -3.1
